The IC50 is the concentration needed to halve the response being measured.

The target in the experiment is Tissue factor (Homo sapiens, UniProt P13726). The experiment can be described thus: Inhibition of tissue factor procoagulant activity in LPS-stimulated human THP1 cells preincubated for 1 hr before LPS addition measured after 5 hrs. The method in brief: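 THP-1 cells grown in RPMI-1640 with 10% heat-inactivated FCS, 37 °C, 5% CO2. Cells at 1 × 10⁶/mL pretreated 1 h with compound or 0.1% DMSO vehicle, then given 500 ng/mL LPS for 5 h. Cells were pelleted, resuspended, frozen/thawed three times, and the lysate incubated with prothrombin complex plus CaCl₂ (pH 7.3) 15 min at 37 °C. Factor Xa chromogenic substrate (0.5 mM) with EDTA was added and A405 read.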
Sequence of Tissue factor (P13726 whole entry): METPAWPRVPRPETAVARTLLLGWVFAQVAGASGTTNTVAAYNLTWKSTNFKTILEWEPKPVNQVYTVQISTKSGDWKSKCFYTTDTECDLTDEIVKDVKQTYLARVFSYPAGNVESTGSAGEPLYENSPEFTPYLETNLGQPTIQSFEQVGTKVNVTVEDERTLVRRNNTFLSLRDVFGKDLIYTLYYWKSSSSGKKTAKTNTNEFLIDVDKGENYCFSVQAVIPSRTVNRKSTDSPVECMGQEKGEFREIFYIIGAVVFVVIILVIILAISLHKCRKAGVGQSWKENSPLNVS

For the compound `COc1cc2c(cc1OC)[C@H]1Cc3ccc(OC)c(O[C@@H]4O[C@H](CO)[C@@H](O)[C@H](O)[C@H]4O)c3CN1CC2`, the concentration for half-maximal inhibition (IC50) turned out to be 0.013 µM.

In turn, `COc1cc2c(cc1OC)[C@@H]1Cc3ccc(OC)c(O[C@@H]4O[C@H](CO)[C@@H](O)[C@H](O)[C@H]4O)c3CN1CC2` came in with an IC50 of 0.017 µM.

Compound `COc1ccc2c(c1O[C@@H]1O[C@H](CO)[C@@H](O)[C@H](O)[C@H]1O)CN1CCc3cc4c(cc3[C@H]1C2)OCO4` came in with a concentration for half-maximal inhibition (IC50) of 0.0088 µM.

Consider `COc1ccc2c(c1O[C@@H]1O[C@H](CO)[C@@H](O)[C@H](O)[C@H]1O)CN1CCc3cc4c(cc3[C@@H]1C2)OCO4`, for which inhibition was half-maximal at 0.039 µM (IC50).

`COc1cc(/C=C/C(=O)Oc2c(OC)ccc3c2CN2CCc4cc5c(cc4C2C3)OCO5)ccc1OC(C)=O` (centres undefined): the concentration for half-maximal inhibition (IC50) was 0.202 µM.

In the case of `COc1ccc2c(c1OC(=O)/C=C/c1ccccc1)CN1CCc3cc4c(cc3C1C2)OCO4` (centres undefined), 0.0038 µM corresponded to half-maximal inhibition (IC50).

`COc1ccc2c(c1OC(=O)c1ccccc1OC(C)=O)CN1CCc3cc4c(cc3C1C2)OCO4` (centres undefined) registered an IC50 of 0.555 µM.

Consider `COc1ccc2c(c1OC(=O)c1ccccc1)CN1CCc3cc4c(cc3C1C2)OCO4` (centres undefined), for which the midpoint of inhibition, the IC50, lay at 0.377 µM.

`CCCCCC(=O)Oc1c(OC)ccc2c1CN1CCc3cc4c(cc3C1C2)OCO4` (centres undefined) had an IC50 of 1.5 µM.

`CCC(=O)Oc1c(OC)ccc2c1CN1CCc3cc4c(cc3C1C2)OCO4` (centres undefined) gave an IC50 of 0.119 µM.

As for `COc1ccc2c(c1OC(C)=O)CN1CCc3cc4c(cc3C1C2)OCO4` (centres undefined), the half-maximal inhibitory concentration (IC50) came to 0.063 µM.

Take `COc1ccc2c(c1O)CN1CCc3cc4c(cc3[C@@H]1C2)OCO4`: the IC50 amounted to 0.036 µM.

In turn, `COc1ccc2c(c1OC)CN1CCc3cc(O)c(O)cc3C1C2` (centres undefined) yielded a concentration for half-maximal inhibition (IC50) of 0.969 µM.

Compound `COc1cc2c(cc1OC)C1Cc3ccc(OC)c(O)c3CN1CC2` (centres undefined) showed an IC50 of 0.187 µM.

In the case of `COc1cc2c(cc1OC)C1Cc3ccc(OC)c(OC)c3CN1CC2` (centres undefined) [2,3,9,10-Tetramethoxy-5,8,13,13a-tetrahydro-6H-isoquino[3,2-a]isoquinoline], the half-inhibitory concentration (IC50) turned out to be 0.015 µM.

Compound `COc1ccc2c(c1OC)CN1CCc3cc4c(cc3C1C2)OCO4` (centres undefined) [9,10-dimethoxy-5,8,13,13a-tetrahydro-6H-[1,3]dioxolo[4,5-g]isoquino[3,2-a]isoquinoline] returned an IC50 of 0.0084 µM.

On to `COc1cc2c(cc1OC)[C@@H]1Cc3ccc(O)c(OC)c3CN1CC2` [(-)-Corydalmine], for which half-maximal inhibition (IC50) required 0.152 µM.

The compound `COc1cc2c(cc1OC)[C@@H]1Cc3ccc(OC)c(OC)c3CN1CC2` [(-)-Tetrahydropalmatine] displayed an IC50 of 0.023 µM.

In the case of `COc1ccc2c(c1O)CN1CCc3cc4c(cc3[C@H]1C2)OCO4` [R-(+)-Tetrahydroberberrubine], the IC50 stood at 0.0068 µM.

The values are drawn from BindingDB's records for doi:10.1016/j.bmc.2012.11.002 (China Pharmaceutical University, 2012).
